Experimental data from PubChem BioAssay AID504825 (Southern Research Specialized Biocontainment Screening …, 2011).

Tested on: HEp-2 viability, luminescence (CellTiter-Glo)
Assay: HEp-2 cell cytotoxicity, dose response, cytotoxicity control for RSV antiviral project, synthesized compounds, set 10 (AID 504825)
In short: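 Controls: cell-only wells, 100% reference; test system: uninfected HEp-2 human cells, compound cytotoxicity; amount: 10,595 HEp-2 cells per well; incubation: 6-day compound exposure at 37 °C, 5% CO2; detection: CellTiter-Glo luminescence; buffer or medium: DMEM/F12; dosing: 8 points, 1:2 steps, 0.5% DMSO; measure: % viability and CC50, 4-parameter fit; replication: triplicate wells per concentration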

SMILES	CC50 [µM]
COc1ccc(C)c(NC(=O)[C@@H]2CCCN2S(=O)(=O)c2cccc3cccnc23)c1	47.7
Cc1ccc(NC(=O)[C@@H]2CCCN2S(=O)(=O)c2cccc3cccnc23)c(C)c1	29
Cc1cc(NC(=O)[C@@H]2CCCN2S(=O)(=O)c2cccc3cccnc23)n(C(C)(C)C)n1	55.1
